Compound activity deposited in PubChem BioAssay by Johns Hopkins Ion Channel Center.
An excerpt weighted towards active compounds, which were near 3.1% of everything screened.
KCNK9 block – KCNK9 potassium channel inhibitors, primary screen, HEK293 cells, thallium flux. Potassium channel subfamily K member 9 (Homo sapiens), Q9NPC2. AID 488922, 2010. FluxOR thallium flux fluorescence; stronger effect = lower value. B-score at 10 µM. 310,000 compounds, 1.2% hits;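 active = ratio B-score over 3 SD below the library mean, with starting fluorescence within 5 SD of its mean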;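 note: negative B-score means less thallium flux so channel inhibition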
KCNK3 block – human KCNK3 channel inhibitors, primary screen, CHO cells, FluxOR thallium flux, B-score | Potassium channel subfamily K member 3 (Homo sapiens), O14649 | FluxOR fluorescence; stronger effect = lower value | B-score at 10 µM | 340,000 compounds, 0.84% hits | AID 602410, 2012;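 active = B-score under library mean minus 4 SD, starting fluorescence ratio at most library mean plus 5 SD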;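 note: more negative B-score means stronger inhibition of thallium flux through KCNK3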
KCNQ1 block – inhibitors of human KCNQ1 channel, primary screen, cell-based, thallium flux, high-throughput | CHO-K1 KCNQ1, FluxOR thallium flux fluorescence; stronger effect = higher value | 310,000 compounds, 1.3% hits | Potassium voltage-gated channel subfamily KQT member 1 (Homo sapiens), P51787 | B-score at 10 µM;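 active = compounds whose thallium flux B-score, printed positive for inhibition, exceeds three library SD while starting fluorescence stays within three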;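 note: channel opened by potassium depolarization with thallium stimulus after 20 min compound exposure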
hERG rescue – hERG rescue from dofetilide block, primary screen, cell-based, CHO-hERG, FluxOR thallium flux, dofetilide IC70; AID 1511, 2009; activation (rescue from dofetilide block), less the hit threshold, % at 10 µM; dofetilide IC70 present; 310,000 compounds, 0.51% hits;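 active = activation above the mean of controls blocked by dofetilide plus 5 SD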;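 note: thallium influx through hERG after potassium depolarization seen as dye fluorescence rise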
Target sequence (Q12809 whole entry, looked up): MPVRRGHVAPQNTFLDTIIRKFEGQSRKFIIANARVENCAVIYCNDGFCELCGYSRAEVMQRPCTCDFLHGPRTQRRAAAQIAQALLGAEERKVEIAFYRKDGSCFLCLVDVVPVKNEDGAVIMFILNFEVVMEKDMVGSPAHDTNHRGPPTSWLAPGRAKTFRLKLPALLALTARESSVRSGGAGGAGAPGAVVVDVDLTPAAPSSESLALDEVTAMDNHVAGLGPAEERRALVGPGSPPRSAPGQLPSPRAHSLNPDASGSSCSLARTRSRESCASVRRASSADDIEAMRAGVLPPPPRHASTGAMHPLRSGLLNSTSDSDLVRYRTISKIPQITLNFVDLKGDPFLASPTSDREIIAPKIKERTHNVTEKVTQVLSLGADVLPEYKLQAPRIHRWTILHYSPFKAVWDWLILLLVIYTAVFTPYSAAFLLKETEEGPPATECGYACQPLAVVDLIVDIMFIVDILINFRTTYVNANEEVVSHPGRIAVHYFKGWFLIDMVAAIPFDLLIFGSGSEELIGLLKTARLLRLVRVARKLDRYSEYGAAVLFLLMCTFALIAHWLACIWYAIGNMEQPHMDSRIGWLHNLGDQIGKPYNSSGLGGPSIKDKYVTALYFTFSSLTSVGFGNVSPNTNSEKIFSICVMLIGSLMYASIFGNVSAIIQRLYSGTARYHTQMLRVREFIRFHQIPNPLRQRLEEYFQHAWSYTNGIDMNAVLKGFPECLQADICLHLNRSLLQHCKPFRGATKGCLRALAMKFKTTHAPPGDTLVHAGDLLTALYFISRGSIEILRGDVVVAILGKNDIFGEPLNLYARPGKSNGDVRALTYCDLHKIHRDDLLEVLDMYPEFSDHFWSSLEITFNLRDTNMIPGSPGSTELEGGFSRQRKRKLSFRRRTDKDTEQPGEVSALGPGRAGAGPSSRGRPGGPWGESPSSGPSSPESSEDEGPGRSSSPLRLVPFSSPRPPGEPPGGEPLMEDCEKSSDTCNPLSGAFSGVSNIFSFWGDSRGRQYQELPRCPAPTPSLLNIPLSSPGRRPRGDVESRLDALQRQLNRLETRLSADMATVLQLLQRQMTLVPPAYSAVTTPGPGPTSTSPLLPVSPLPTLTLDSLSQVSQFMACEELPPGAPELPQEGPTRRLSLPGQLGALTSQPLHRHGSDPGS
KCNQ1 pot – potentiators or activators of KCNQ1 channel, primary screen, cell-based, thallium flux, high-throughput; CHO-K1 KCNQ1, thallium flux FluxOR fluorescence; stronger effect = higher value; B-score at 10 µM; 310,000 compounds, 0.35% hits;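 active = fluorescence ratio B-score, a plate-corrected score, at least three library SD, with initial intensity B-score within 5 SD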
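assay system = CHO-K1 cells stably expressing KCNQ1 | medium = assay buffer, equal DMSO in all wells | timing = 37 °C overnight plating, 90-min dark dye load, 20-min compound pretreatment | measured by = kinetic FluxOR thallium fluorescence, 10-s 1-Hz baseline, 110-s post-stimulus read | measure = fluorescence change relative to baseline, converted to B score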
KCNK9 inh conf – KCNK9 potassium channel inhibitors, confirmation, HEK293 cells, thallium flux, duplicate; shares compounds with KCNK9 block; FluxOR thallium flux fluorescence; inhibition, % at 10 µM; 4,900 compounds, 43% hits; AID 492992, 2010;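 active = thallium signal inhibited by more than 5 SD of the compound-free buffer control wells, on both duplicate plates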;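 note: 0% = assay buffer control wells without compound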
Kir21 sel – mouse Kir2.1 channel inhibition, confirmation, selectivity assay for KCNK9 modulator project, cell-based, HEK293, thallium flux | Kir2.1 cells, FluxOR thallium flux fluorescence | inhibition, % at 10 µM | 4,900 compounds, 4% hits | AID 492993, 2010 | shares compounds with KCNK9 block;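 active = thallium signal drop more than 5 SD beyond the mean of the no-compound control wells, seen in both duplicate plates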;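 note: signal is fluorescence rise after thallium addition divided by baseline fluorescence; plate controls were assay buffer only for no effect and full block by chlorpromazine control for full effect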
HEK293 Tl ctr – thallium flux in non-induced HEK293 cells, confirmation, counter-screen for KCNK9 inhibitor project, cell-based, second counter screen, non-induced KCNK9-HEK293. shares compounds with KCNK9 block. FluxOR thallium flux. inhibition, % at 10 µM. 4,900 compounds, 40% hits. AID 492997, 2010;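 active = thallium signal drop beyond 5 SD of the untreated control mean, on both duplicate plates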;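 note: plate controls were buffer only IC0 wells for no effect and SID17386958 at its maximal inhibitory level for full effect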
* marks the source's active call; other numbers are inactive results; i = inactive; / = no result shown.

SMILES | KCNK9 block | KCNK3 block | KCNQ1 block | hERG rescue | KCNQ1 pot | KCNK9 inh conf | Kir21 sel | HEK293 Tl ctr
COc1ccc(-c2csc(NC(=O)c3ccco3)n2)cc1 | -8.7* | i | i | -4 | i | i | i | i
O=C(CCS(=O)(=O)Cc1ccccc1)N1CCc2ccccc2C1 | i | i | i | -8 | i | i | i | i
CCc1nc2ccc(C(=O)N(C)CC(=O)Nc3ccc(F)c(F)c3F)cc2nc1CC | / | i | / | / | / | / | / | /
CCc1ccc(NC(=O)c2cccc(C(=O)Nc3ccc(CC)cc3)n2)cc1 | i | i | i | -14 | i | / | / | /
CN(Cc1ccccc1)C(=O)CCS(=O)(=O)c1ccc2c(c1)NC(=O)CS2 | i | i | i | -7 | i | / | / | /
CCOC(=O)c1c(NC(=O)CSc2nnc(-c3ccc(OC)cc3)o2)sc2c1CCC2 | i | i | i | -12 | i | i | i | i
CC(=O)N1N=C(c2ccc(C)cc2)OC1c1ccc(C(C)C)cc1 (centres undefined) | i | i | i | -9 | i | i | i | 30%*
Cc1ccc(C(=O)NCCNS(=O)(=O)c2ccccc2)cn1 | i | i | i | -4 | i | / | / | /
COC(=O)c1c(NC(=O)c2ccc(C)c(S(=O)(=O)Nc3ccccc3C)c2)sc2c1CCCC2 | i | i | i | -9 | i | / | / | /
COc1ccc(Cl)cc1Nc1nc(-c2sc(NC(=O)CC(C)C)nc2C)cs1 | -13* | i | i | -7 | i | 41%* | i | 34%*
COc1cccc(-c2nnc(SCC(=O)Nc3ccc4c(c3)OCCO4)n2Cc2ccco2)c1 | -16* | i | i | -6 | i | 64%* | i | 37%*
COc1ccc2[nH]cc(CCNC(=O)CCC3CCCCC3)c2c1 | i | i | i | -11 | i | / | / | /
CCC(=O)N(CCC(Cc1ccccc1)c1ccc2c(c1)OCO2)Cc1ccccc1F (centres undefined) | -13* | i | 9* | -11 | i | 65%* | i | 32%*
Cc1cc(C)nc(N/N=C/c2ccccc2OCc2ccc([N+](=O)[O-])cc2)n1 | -15* | i | i | -8 | i | 51%* | i | 28%*
O=C1CCN(CCc2ccccc2)CCN1CCSc1ccc(Br)cc1 | i | i | i | -22 | i | i | i | i
CCCCCCCCC(=O)N/N=C(\C)c1ccc(O)cc1O | -10* | i | i | -16 | i | 57%* | i | 42%*
CN(c1ccccc1)S(=O)(=O)c1ccc(C(=O)N2CCc3ccccc3C2)cc1 | i | i | i | -3 | i | / | / | /
CC(/C=N/NC(=O)CSc1ccccn1)=C\c1ccc(C(C)C)cc1 | -13* | i | i | -13 | i | 59%* | i | 37%*
COc1ccc(CCNc2ncnc3[nH]ncc23)cc1OC | i | i | i | -14 | i | / | / | /
CC(C)(C)CC(C)(C)n1nnnc1N | / | i | / | / | / | / | / | /
CC1(C)Oc2ccc3ccc(=O)oc3c2/C(=C/NC2CCCCC2)C1=O | -11* | i | 8* | -8 | i | 35%* | i | 34%*
Cc1ccc(NC(=O)COC(=O)c2cc(-c3cccs3)nn2-c2ccccc2)cc1[N+](=O)[O-] | i | i | i | -5 | i | / | / | /
Cc1cccnc1NC(=O)CCC(=O)c1cccs1 | / | i | / | / | / | / | / | /
